# Measurements taken from ChEMBL document CHEMBL1156455, “Interaction between HIV-1 Rev and integrase proteins: a basis for the development of anti-HIV peptides” (J Biol Chem, 2007).
# Calls of active or inactive are those of the source. The rule behind the calls is not given here.
# Legend:
# [1] = biological target: Human immunodeficiency virus type 1 integrase (Human immunodeficiency virus 1) (UniProt Q7ZJM1); assay: Inhibition of recombinant HIV1 integrase strand transfer activity
# How it was run: (§1)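 IN (0.8 µM) incubated with peptides; 3'-end processing or strand-transfer activity followed on labelled gel-purified oligonucleotide substrates by gel size shift or specific cleavage.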
# [2] = biological target: Human immunodeficiency virus type 1 integrase (Human immunodeficiency virus 1) (UniProt Q7ZJM1); assay: Inhibition of recombinant HIV1 integrase 3'-end processing activity; how it was run: as §1
# [3] = test system: Human immunodeficiency virus 1; assay: Inhibition of HIV1 delta env/VSV-G replication in human sup T1 T-lymphoid […] cells assessed as inhibition of total viral DNA at 2 uM after 2 hrs by RT-PCR; type: functional, organism-based
# How it was run: (§2)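 Sup T1 cells pretreated 2 h with 12.5 µM peptide or 2 µM azidothymidine, then infected with HIV-1 Δenv/VSV-G at m.o.i. 2 for 6 h. Gag and Nef DNA amplified by PCR from 10 ng total cell DNA, 29 cycles.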
# [4] = test system: Human immunodeficiency virus 1; assay: Inhibition of HIV1 replication in human T-lymphoid H9 cells assessed as decrease in viral p24 level; type: functional, organism-based
# How it was run: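 H9 cells pretreated 2 h with peptide, infected with wild-type HIV-1 (HXB2, from transfected HEK293T) at m.o.i. 0.1 for 1 h at 37 °C, washed, cultured 10 days; p24 measured by capture immunoassay.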
# [5] = biological target: Human immunodeficiency virus type 1 integrase (Human immunodeficiency virus 1) (UniProt Q7ZJM1); assay: (§3) Inhibition of HIV1 integrase by quantitative ELISA
# How it was run: (§4)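 Overall integration reaction: 390 nM IN preincubated 10 min with peptide, then 1 µM biotin/digoxigenin-labelled duplex oligonucleotide in 20 mM Hepes pH 7.5, 10 mM MgCl2, 10 mM DTT, 10% Me2SO, 5% PEG-8000, 0.1 mg/ml BSA for 1 h at 37 °C. Stopped with EDTA/NaCl/salmon sperm DNA buffer; product read by immunoassay on avidin-coated plates.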
# [6] = test system: Human immunodeficiency virus 1; assay: Inhibition of HIV1 replication in human TZM-bl cells assessed as beta-galactosidase activity at 2.5 uM; type: functional
# How it was run: (§5)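 TZM-bl cells carrying TAR-driven β-galactosidase, incubated with peptides, then infected with HIV-1 in 20 µg/ml DEAE-dextran. Cells fixed 2 days post-infection, stained with X-gal, and blue cells counted by light microscopy.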
# [7] = biological target: Human immunodeficiency virus type 1 integrase (Human immunodeficiency virus 1) (UniProt Q7ZJM1); assay: Inhibition of HIV1 integrase by qualitative integration assay system; how it was run: as §1
# [8] = biological target: T1, Human immunodeficiency virus type 1 integrase (Human immunodeficiency virus 1, UniProt Q7ZJM1); assay: Binding affinity to HIV1 integrase by fluorescence anisotrophy
# T1 sequence (Q7ZJM1 whole entry): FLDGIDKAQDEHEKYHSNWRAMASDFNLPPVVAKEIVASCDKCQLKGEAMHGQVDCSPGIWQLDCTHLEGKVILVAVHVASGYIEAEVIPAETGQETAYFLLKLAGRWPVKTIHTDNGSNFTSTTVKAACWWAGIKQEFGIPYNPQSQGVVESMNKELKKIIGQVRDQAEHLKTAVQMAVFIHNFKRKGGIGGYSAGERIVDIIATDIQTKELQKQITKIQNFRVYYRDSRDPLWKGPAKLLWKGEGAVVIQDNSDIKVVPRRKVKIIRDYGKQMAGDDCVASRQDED
# How it was run: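 Fluorescein-labelled peptide (final 0.05 to 0.1 µM) in 20 mM Tris pH 7.4 at 10 °C; 100 µM IN (taken as monomer) titrated in 20 steps of 10 µl at 15-min intervals. Anisotropy read at ex 480/em 530 nm after each addition; data fitted to Hill equation for Ka (Kd = 1/Ka).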
# [9] = test system: Human immunodeficiency virus 1; assay: Inhibition of HIV1 delta env/VSV-G replication in human sup T1 T-lymphoid […] cells assessed as inhibition of viral DNA integration by RT-PCR; type: functional, organism-based
# How it was run: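 Sup T1 cells pretreated 2 h with peptide, infected with HIV-1 Δenv/VSV-G at m.o.i. 2 for 24 h. Integrated DNA quantified by two-round Alu-LTR PCR (12 cycles, then 50 real-time cycles) against an HXB2 plasmid standard curve (5 ng to 0.25 fg), quadruplicate samples.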
# [10] = biological target: T1, Human immunodeficiency virus type 1 integrase; assay: as §3; how it was run: as §4
# [11] = test system: Human immunodeficiency virus 1; assay: Inhibition of HIV1 delta env/VSV-G replication in human sup T1 T-lymphoid […] cells assessed as inhibition of total viral DNA at 12.5 uM after 2 hrs by RT-PCR; type: functional, organism-based; how it was run: as §2
# [12] = test system: Human immunodeficiency virus 1; assay: Inhibition of HIV1 replication in human TZM-bl cells assessed as beta-galactosidase activity; type: functional, organism-based; how it was run: as §5
# Chain of Human immunodeficiency virus type 1 integrase (Human immunodeficiency virus 1) (Q7ZJM1 as listed by the source): as the sequence (Q7ZJM1 whole entry) above
compound,measurement,setting,value
CSCC[C@H](N)C(=O)N[C@@H](C)C(=O)NCC(=O)N[C@@H](CCCNC(=N)N)C(=O)N[C@@H](CO)C(=O)NCC(=O)N[C@@H](CC(=O)O)C(=O)N[C@@H](CO)C(=O)N[C@@H](CC(=O)O)C(=O)N[C@@H](CCC(=O)O)C(=O)N[C@@H](CCC(=O)O)C(=O)N[C@@H](CC(C)C)C(=O)N[C@@H](CC(C)C)C(=O)N[C@@H](CCCCN)C(=O)N[C@H](C(=O)O)[C@@H](C)O,Activity,[1],inactive
same,Activity,[2],inactive
Cc1cn([C@H]2C[C@H](N=[N+]=[N-])[C@@H](CO)O2)c(=O)[nH]c1=O,Activity,[3],Active
H-STYLGRPAEPVPLQL-OH,Activity,[1],inactive
same,Activity,[2],inactive
CC[C@H](C)[C@H](NC(=O)[C@H](CO)NC(=O)[C@H](Cc1c[nH]c2ccccc12)NC(=O)[C@@H](NC(=O)[C@H](CCCNC(=N)N)NC(=O)CNC(=O)[C@H](CO)NC(=O)[C@@H]1CCCN1C(=O)[C@H](CO)NC(=O)[C@@H](NC(=O)[C@H](CCCNC(=N)N)NC(=O)[C@H](Cc1ccc(O)cc1)NC(=O)[C@H](CC(C)C)NC(=O)CNC(=O)[C@@H](N)CC(C)C)[C@H](C)O)[C@@H](C)CC)C(=O)O,Activity,[4],inactive
same,Activity,[5],Active
same,Activity,[6],inactive
same,Activity,[7],inactive
H-FVSTHFSVPASPWLLLIDIV-OH,Kd,[8],7.5 µM
CC[C@H](C)[C@H](NC(=O)[C@H](CC(C)C)NC(=O)[C@H](CCCNC(=N)N)NC(=O)[C@@H](NC(=O)[C@@H](NC(=O)[C@H](CCCCN)NC(=O)[C@@H](N)CC(C)C)[C@H](C)O)C(C)C)C(=O)N[C@@H](CCCCN)C(=O)N[C@@H](Cc1ccccc1)C(=O)N[C@@H](CC(C)C)C(=O)N[C@@H](Cc1ccc(O)cc1)C(=O)N[C@@H](CCC(N)=O)C(=O)N[C@@H](CO)C(=O)N[C@@H](CC(N)=O)C(=O)N1CCC[C@H]1C(=O)O,Activity,[1],Active
same,Activity,[2],Active
same,Activity,[9],Active
H-RLIKFLYQSNPPPSP-OH,Activity,[1],inactive
same,Activity,[2],inactive
H-LKTVRLIKFLY-OH [LKTVRLIKFLY],Activity,[4],Active
same,IC50,[10],25 µM
same,Activity,[11],inactive
same,Activity,[12],Dose-dependent effect
same,inhibition at 2.5 µM,"[6]; Human immunodeficiency virus 1, TZM-bl",70%
same,Kd,[8],2.8 µM
same,Activity,[1],Active
same,Activity,[2],Active
H-WRERQRQIRSISGWI-OH,Activity,[1],inactive
same,Activity,[2],inactive
H-QRQIRSISGWILSTY-OH,Activity,[1],Active
same,Activity,[2],Active
CC[C@H](C)[C@H](NC(=O)[C@H](CC(C)C)NC(=O)[C@H](CCCNC(=N)N)NC(=O)[C@@H](NC(=O)[C@@H](NC(=O)[C@H](CCCCN)NC(=O)[C@H](CC(C)C)NC(=O)[C@H](CC(C)C)NC(=O)[C@H](CCC(=O)O)NC(=O)[C@H](CCC(=O)O)NC(=O)[C@H](CC(=O)O)NC(=O)[C@H](CO)NC(=O)[C@H](CC(=O)O)NC(=O)CNC(=O)[C@H](CO)NC(=O)[C@H](CCCNC(=N)N)NC(=O)CNC(=O)[C@H](C)NC(=O)[C@@H](N)CCSC)[C@@H](C)O)C(C)C)C(=O)N[C@@H](CCCCN)C(=O)N[C@@H](Cc1ccccc1)C(=O)N[C@@H](CC(C)C)C(=O)N[C@@H](Cc1ccc(O)cc1)C(=O)N[C@@H](CCC(N)=O)C(=O)N[C@@H](CO)C(=O)N[C@@H](CC(N)=O)C(=O)N1CCC[C@H]1C(=O)N1CCC[C@H]1C(=O)N1CCC[C@H]1C(=O)N[C@@H](CO)C(=O)O,Activity,[11],inactive
same,Kd,[8],6.5 µM
H-DEELLKTVRLIKFLY-OH,Activity,[1],Active
same,Activity,[2],Active
H-QRQIRSISGWILSTYLGRPAEPVPLQ-OH,Kd,[8],11.2 µM
H-FRKLIYLTKVL-OH,Activity,[4],inactive
same,Activity,[5],Active
same,Activity,[6],inactive
same,Activity,[7],inactive
H-SGDSDEELLKTVRLI-OH,Activity,[1],inactive
same,Activity,[2],Active
H-GWILSTYLGRPAEPV-OH,Activity,[1],inactive
H-RSISGWILSTYLGRP-OH,Activity,[4],Active
same,IC50,[10],25 µM
same,Activity,[11],inactive
same,Activity,[12],Dose-dependent effect
same,Activity,[6],Active
same,Kd,[8],6.9 µM
same,Activity,[1],Active
same,Activity,[2],Active
same,Activity,[9],Active
